The source made the active and inactive calls. No cut-off for these calls is given here.
Assays:
Mus musculus [1] = assay: Analgesic activity in Swiss mouse at 100 umol/kg, po after 120 mins by hot plate test; format: functional
Procedure, shortened: (§1)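 Swiss mice (20–30 g) given 100 µmol/kg orally and placed on a hot plate at 55 ± 1 °C. Latency to fore- or hind-paw licking or jumping recorded 30, 60, 90 and 120 min after dosing. Baseline is the mean reaction time at 30 and 60 min before dosing. n = 6–8. ANOVA with Dunnett test vs control.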

Mus musculus [2] = assay: Hypothermic activity in Swiss mouse assessed as decrease in rectal body temperature at 100 umol/kg, po after 1 hr at room temperature; format: organism-based; conditions: in vivo
Procedure, shortened: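 Swiss mice with normal rectal temperature (37.0–38.0 °C) were acclimatized 1 h at 25 °C room temperature, and baseline rectal temperature was taken. Animals were then dosed orally at 100 µmol/kg, and rectal temperature was re-measured 1 h later; change from baseline reported, n = 8, mean ± S.E.M., Dunnett versus control.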

Mus musculus [3] = assay: Analgesic activity in Swiss mouse at 100 umol/kg, po after 30 mins by hot plate test; format: functional; procedure, shortened: as §1
Mus musculus [4] = assay: Analgesic activity in Swiss mouse at 100 umol/kg, po after 90 mins by hot plate test; format: functional; procedure, shortened: as §1
Mus musculus [5] = assay: Analgesic activity in Swiss mouse at 100 umol/kg, po after 60 mins by hot plate test; format: functional; procedure, shortened: as §1
Mus musculus [6] = assay: Antihyperalgesic activity in Swiss mouse assessed as inhibition of formalin-induced nociception at 100 umol/kg, po administered 40 mins before formalin challenge measured after 15 to 30 mins; format: functional, organism-based
Procedure, shortened: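 Swiss mice given 100 µmol/kg p.o. (vehicle arabic gum) 40 min before 20 µL of 2% formalin in 0.9% saline s.c. into the right hind paw. Licking/biting time recorded 0–5 min (neurogenic phase) and 15–30 min (inflammatory phase). n = 6. Mean ± S.E.M. ANOVA with Dunnett test vs control.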

Mus musculus [7] = assay: Analgesic activity in Swiss mouse assessed as inhibition of acetic acid-induced abdominal writhings at 100 umol/kg, po administered 60 mins before acetic acid challenge relative to control; parameters: scale not given: the % may be the effect or the level left
Mus musculus [8] = assay: Antihyperalgesic activity in Swiss mouse assessed as inhibition of formalin-induced nociception at 100 umol/kg, po administered 40 mins before formalin challenge measured after 0 to 5 mins; format: functional, organism-based
Mus musculus [9] = assay: Hepatotoxicity in Swiss mouse assessed as increase in serum gamma-glutamyl transferase at 100 umol/kg, po for five days after 24 hrs of last dose; format: toxicity, organism-based; conditions: in vivo
Procedure, shortened: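 Swiss mice received 100 µmol/kg p.o. daily for five days (n = 6; vehicle n = 5). 24 h after the last dose, blood was drawn under ethyl ether anaesthesia, and serum was separated at 3000 × g for 15 min and kept at 4 °C. gGT was assayed by a kinetic kit method, in U/L. ANOVA with Dunnett test.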

Mus musculus [10] = assay: Hepatotoxicity in Swiss mouse assessed as changes in morphology of liver parenchyma at 100 umol/kg, po for five days after 24 hrs of last dose; format: toxicity, organism-based; conditions: in vivo
Procedure, shortened: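 Swiss mice given 100 µmol/kg p.o. daily for 5 days; controls received vehicle. After blood collection 24 h post last dose, animals were killed with CO₂; ten liver samples per animal (two each from left, right, left middle, right middle and caudate lobes) fixed in 10% neutral buffered formalin, H&E stained, examined at 100× and 400× for necrosis or degeneration.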

Mus musculus [11] = assay: Analgesic activity in po dosed Swiss mouse assessed as inhibition of acetic acid-induced abdominal writhings administered 60 mins before acetic acid challenge measured for 25 mins; format: functional; conditions: Abdomen
Procedure, shortened: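 Swiss mice (20–30 g). Oral dosing before i.p. 0.6% (v/v) acetic acid, 0.1 mL/10 g. Writhes (abdominal contraction, pelvic rotation, hind-limb extension) counted for 20 min starting 5 min after injection. Result expressed as % inhibition vs vehicle controls. Screening at 100 µmol/kg p.o.; dose-response at 100, 30, 10 and 3 µmol/kg with ID50 by linear regression. n = 8.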

Mus musculus [12] = assay: Analgesic activity in Swiss mouse at 15 umol/kg, ip after 60 mins by hot plate test; format: functional
Procedure, shortened: (§2)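 Hot-plate reference arm in Swiss mice: morphine 15 µmol/kg i.p. Animals placed on a plate at 55 ± 1 °C. Paw-licking or jumping latency read 30, 60, 90 and 120 min after treatment. Baseline is the mean of readings at 30 and 60 min before treatment. n = 8.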

Mus musculus [13] = assay: Analgesic activity in Swiss mouse at 15 umol/kg, ip after 30 mins by hot plate test; format: functional; procedure, shortened: as §2
Mus musculus [14] = assay: Analgesic activity in Swiss mouse at 15 umol/kg, ip after 90 mins by hot plate test; format: functional; procedure, shortened: as §2
Mus musculus [15] = assay: Analgesic activity in Swiss mouse at 15 umol/kg, ip after 120 mins by hot plate test; format: functional; procedure, shortened: as §2

`CC(=O)Nc1ccc(S(=O)(=O)N2CCOCC2)cc1` was tested, and the Activity (Mus musculus [1]) was 8%, the Activity (Mus musculus [2]) was -1.4 °C and the Activity (Mus musculus [3]) was 22%. For the same compound, the Activity (Mus musculus [4]) was 20.7%, the Activity (Mus musculus [5]) was 23.3% and the Activity (Mus musculus [6]) was “inactive”. The Activity (Mus musculus [7]) was 43.2%.
`CCNS(=O)(=O)c1ccc(NC(C)=O)cc1` was tested, and the Activity (Mus musculus [1]) was 24.2%, the Activity (Mus musculus [8]) was “inactive” and the Activity (Mus musculus [2]) was 0.2 °C. The Activity (Mus musculus [3]) was 23%, the Activity (Mus musculus [4]) was 32.8% and the Activity (Mus musculus [5]) was 6%. For the same compound, the Activity (Mus musculus [6]) was “inactive” and the Activity (Mus musculus [7]) was 48.6%.
With `CC(=O)Nc1ccc(S(=O)(=O)N2CCSCC2)cc1` the Activity (Mus musculus [1]) was 65.1%, the Activity (Mus musculus [8]) was “inactive” and the Activity (Mus musculus [2]) was -0.7 °C. For the same compound, the Activity (Mus musculus [3]) was 25%, the Activity (Mus musculus [4]) was 48.3% and the Activity (Mus musculus [5]) was 28.6%. For the same compound, the Activity (Mus musculus [6]) was “inactive” and the Activity (Mus musculus [7]) was 44%.
With `CC(=O)Nc1ccc(S(=O)(=O)N2CCN(C)CC2)cc1` the Activity (Mus musculus [9]) was “Non-toxic”, the Activity (Mus musculus [10]) was “Non-toxic” and the Activity (Mus musculus [1]) was 21.3%. For the same compound, the Activity (Mus musculus [8]) was “inactive”, the Activity (Mus musculus [2]) was -1.8 °C and the Activity (Mus musculus [3]) was 57.5%. For the same compound, the Activity (Mus musculus [11]) was “Dose-dependent effect”, the Activity (Mus musculus [4]) was 19.6% and the Activity (Mus musculus [5]) was 47.9%. For the same compound, the Activity (Mus musculus [6]) was “inactive” and the Activity (Mus musculus [7]) was 75%.
`CN1CC[C@]23c4c5ccc(O)c4O[C@H]2[C@@H](O)C=C[C@H]3[C@H]1C5` [MORPHINE] was tested, and the Activity (Mus musculus [12]) was 74.7%, the Activity (Mus musculus [13]) was 78.9% and the Activity (Mus musculus [14]) was 57.8%. It also gave an Activity (Mus musculus [15]) of 32.1%.
In the case of `CC(=O)Nc1ccc(S(=O)(=O)N2CCNCC2)cc1`, the Activity (Mus musculus [1]) is reported as 0%, the Activity (Mus musculus [2]) is reported as 0.2 °C and the Activity (Mus musculus [3]) is reported as 23.5%. For the same compound, the Activity (Mus musculus [4]) was 37.1%, the Activity (Mus musculus [5]) was 7.2% and the Activity (Mus musculus [6]) was “inactive”. For the same compound, the Activity (Mus musculus [7]) was 61.1%.
`CCN(CC)S(=O)(=O)c1ccc(NC(C)=O)cc1` was tested, and the Activity (Mus musculus [1]) was 0%, the Activity (Mus musculus [2]) was -1.8 °C and the Activity (Mus musculus [3]) was 2.4%. The Activity (Mus musculus [4]) was 0%, the Activity (Mus musculus [5]) was 0% and the Activity (Mus musculus [6]) was “Active”. For the same compound, the Activity (Mus musculus [7]) was 45.8%.
With `CC(=O)Nc1ccc(S(=O)(=O)N2CCCCC2)cc1` the Activity (Mus musculus [1]) was 30.7%, the Activity (Mus musculus [2]) was -0.8 °C and the Activity (Mus musculus [3]) was 26.5%. The Activity (Mus musculus [4]) was 18.2%, the Activity (Mus musculus [5]) was 14.3% and the Activity (Mus musculus [6]) was “Active”. For the same compound, the Activity (Mus musculus [7]) was 29.6%.
`CC(=O)Nc1ccc(O)cc1` [ACETAMINOPHEN] was tested, and the Activity (Mus musculus [10]) was “Toxic”, the Activity (Mus musculus [1]) was 54.6% and the Activity (Mus musculus [2]) was -1.1 °C. The Activity (Mus musculus [3]) was 51.8%, the Activity (Mus musculus [4]) was 54.6% and the Activity (Mus musculus [5]) was 60.6%. For the same compound, the Activity (Mus musculus [6]) was “inactive” and the Activity (Mus musculus [7]) was 34%.

Source: ChEMBL document CHEMBL1153756, “Synthesis and pharmacological evaluation of N-phenyl-acetamide sulfonamides designed as novel non-hepatotoxic analgesic candidates” (Eur J Med Chem, 2009)
